The source of these data is ChEMBL document CHEMBL3585289, “Potent and Selective Amidopyrazole Inhibitors of IRAK4 That Are Efficacious in a Rodent Model of Inflammation” (ACS Med Chem Lett, 2015).

The structures appear in SMILES notation. Converted amounts (≈) assume the structure as drawn. The source made the active and inactive calls. No cut-off for these calls is given here.

Series [1] is described as follows: AUC (0 to 8 hrs) in Sprague-Dawley rat at 10 mg/kg, po administered as cassette dosing. The format is ADME, organism-based. The note with it: in vivo. More on the design: dose 10 mg/kg, time < 8 hr, route oral.
In series [2] the test system is Rattus norvegicus. The experiment in a line: Antiinflammatory activity in Lewis rat peritonitis model assessed as reduction of TLR2 agonist PAM2CSK4-induced TNF-alpha production in plasma at 100 mg/kg, po administered 1 hr prior to PAM2CSK4 challenge measured after 3 hrs relative to vehicle-treated control. The format is functional. Also on record: scale not given: the % may be the effect or the level left. Summed up: (§1)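 Female Lewis rats (n = 9) dosed by oral gavage at 100 mg/kg. One hour later, TLR2 agonist PAM2CSK4 injected intraperitoneally. Plasma collected 3 h after injection for cytokine levels and drug exposure. Cytokines expressed relative to a vehicle-only group.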

Series [3] deals with Rattus norvegicus. The experiment in a line: Antiinflammatory activity in Lewis rat peritonitis model assessed as reduction of TLR2 agonist PAM2CSK4-induced IL-1beta production in plasma at 100 mg/kg, po administered 1 hr prior to PAM2CSK4 challenge measured after 3 hrs relative to vehicle-treated control. It is filed as functional. Also on record: scale not given: the % may be the effect or the level left. Put shortly:
as §1

Series [4] has as its system Rattus norvegicus. Description: Antiinflammatory activity in Lewis rat peritonitis model assessed as reduction of TLR2 agonist PAM2CSK4-induced IFN-gamma production in plasma at 100 mg/kg, po administered 1 hr prior to PAM2CSK4 challenge measured after 3 hrs relative to vehicle-treated control. The format is functional. Also on record: scale not given: the % may be the effect or the level left. Put shortly: as §1

The subject of series [5] is Rattus norvegicus. Description: Antiinflammatory activity in Lewis rat peritonitis model assessed as reduction of TLR2 agonist PAM2CSK4-induced IL-6 production in plasma at 100 mg/kg, po administered 1 hr prior to PAM2CSK4 challenge measured after 3 hrs relative to vehicle-treated control. The format is functional. Also on record: scale not given: the % may be the effect or the level left. Summed up:
as §1

In series [6] the test system is Pgp. Description: Activity at rat Pgp assessed as apparent permeability by cell-based assay. It is filed as ADME. The note with it: not told.
The target in series [7] is T1, Interleukin-1 receptor-associated kinase 4 (Homo sapiens, UniProt Q9NWZ3).
T1 sequence (Q9NWZ3 whole entry): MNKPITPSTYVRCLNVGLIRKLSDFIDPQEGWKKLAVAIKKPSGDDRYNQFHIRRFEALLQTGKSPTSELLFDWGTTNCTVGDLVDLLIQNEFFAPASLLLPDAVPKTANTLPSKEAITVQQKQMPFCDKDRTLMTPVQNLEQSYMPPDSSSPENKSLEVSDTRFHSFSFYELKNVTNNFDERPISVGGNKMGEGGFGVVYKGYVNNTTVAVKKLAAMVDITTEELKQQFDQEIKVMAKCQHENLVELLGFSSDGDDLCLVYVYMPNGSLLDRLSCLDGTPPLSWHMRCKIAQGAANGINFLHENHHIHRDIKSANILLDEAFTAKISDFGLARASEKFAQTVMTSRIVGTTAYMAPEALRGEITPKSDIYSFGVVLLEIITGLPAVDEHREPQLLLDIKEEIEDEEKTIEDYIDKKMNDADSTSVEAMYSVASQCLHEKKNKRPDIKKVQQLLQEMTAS
Description: Inhibition of IRAK4 in human THP1-XBlue cells assessed as suppression of TLR4 agonist LPS-induced activation of NF-kappaB preincubated for 1 hr followed by LPS challenge measured after 5 hrs by secreted embryonic alkaline phosphatase reporter gene assay. The format is cell-based, THP-1.

Series [8] is described as follows: Oral bioavailability in Sprague-Dawley rat at 10 mg/kg administered as cassette dosing. The format is ADME, organism-based. The note with it: in vivo.
A short description of series [9]: AUC (0 to 8 hrs) in Sprague-Dawley rat at 2 mg/kg, iv. The format is ADME, organism-based. Also on record: dose 2 mg/kg, time < 8 hr, route intravenous. The note with it: in vivo.
The nature of series [10]: Fraction unbound in rat plasma at 10 uM after 6 hrs by dialysis method. The format is ADME, cell-free.
The nature of series [11]: AUC (0 to 24 hrs) in mouse at 5 mg/kg, po. It is filed as ADME, organism-based. Also on record: dose 5 mg/kg, time < 24 hr, route oral. The note with it: in vivo.
Series [12] deals with Rattus norvegicus. Description: Antiinflammatory activity in Lewis rat peritonitis model assessed as reduction of TLR2 agonist PAM2CSK4-induced IL-8 production in plasma at 100 mg/kg, po administered 1 hr prior to PAM2CSK4 challenge measured after 3 hrs relative to vehicle-treated control. The format is functional. Also on record: scale not given: the % may be the effect or the level left. Summed up:
as §1

Series [13] relates to Mus musculus. The experiment in a line: Antiinflammatory activity in CIA-MAB-50-induced BALB/c mouse arthritis model assessed as decrease in LPS-induced paw size at 100 mg/kg, po qd administered on day 3 to 10 post LPS challenge measured on day 10 relative to vehicle-treated control. The format is functional, organism-based. Summed up:
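BALB/c female mice given arthritogenic monoclonal antibody CIA-MAB-50 (2.5 mg) on day 0, then LPS booster (25 μg i.p.) on day 3. Oral gavage once daily on days 3–10; vehicle group received methylcellulose. Paw size measured on days 0, 3, 6, 8 and 10. Study ended on day 10, and day-10 paw size was compared with vehicle.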

The target of series [14] is T2, Interleukin-1 receptor-associated kinase 4 (Homo sapiens) (UniProt Q9NWZ3).
T2 sequence (whole entry): T1 sequence (Q9NWZ3 whole entry)
The note with it: 1 uM.

Series [15] concerns the target T1, Interleukin-1 receptor-associated kinase 4. The experiment in a line: biochemical.
Series [16] is described as follows: Kinetic aqueous solubility of the compound in phosphate buffered saline at pH 7 at 25 degC after 24 hrs by HPLC/DAD method. It is filed as physicochemical. The note with it: read-out: Kinetic_solubility.
A short description of series [17]: AUC (0 to 6 hrs) in Sprague-Dawley rat at 10 mg/kg, po administered as cassette dosing. It is filed as ADME, organism-based. More on the design: time < 6 hr, dose 10 mg/kg, route oral. The note with it: in vivo.
Series [18] is described as follows: Drug metabolism in rat hepatocytes assessed as monooxidized metabolite formation. The format is ADME, cell-based, Hepatocyte.

Consider `Cc1ccc(-n2nc(N3CCN(C)CC3)cc2NC(=O)c2cnn3cccnc23)nc1`, for which the AUC(0-t) (usually exposure summed from dosing to a finite time, without extrapolation to infinity) at 8 h in series [1] was 1.7 µM·h; in series [9], 1.29 µM·h. The Activity was found to be 32% in series [2]; 28% in series [3]; 30% in [4]; 85% in series [5]; 34% in series [12]. In series [6], the Papp (as a rule, the rate of passage across a membrane or cell layer, normalised by area and donor concentration) amounted to 32 ×10⁻⁶ cm/s. In addition, the IC50 (as a rule, the concentration that inhibits the measured activity by half) in [7] was determined as 83 nM; in [15] it was 5 nM. The bioavailability (commonly the share of a dose that reaches the circulation, judged against a reference dose that is usually intravenous) in series [8] amounted to 28%. Further, in [10], the fraction unbound (commonly the share of the substance not bound to proteins or other matrix) at 6 h, 10 µM came out at 0.21. Further, the AUC(0-t) at 24 h in [11] came out at 2.3 µM·h. Moreover, the outcome in series [13] was Active. In addition, the inhibition – broadly, the drop in the measured response relative to a control, in per cent – in series [14] is more than 80%.

Consider `Cc1cccc(-n2nc(C3CCN(S(C)(=O)=O)CC3)cc2NC(=O)c2cnn3cccnc23)c1`, for which the IC50 in series [15] amounted to 2100 nM.

Regarding `Cc1ccc(-n2nc(C3CCCCC3)cc2NC(=O)c2cnn3cccnc23)cc1`, in series [16], the solubility kinetic at 24 h was less than 2 µM. The molecule also yielded an IC50 in [15] of 2400 nM.

`Cc1ccc(-n2nc(C3CCN(C(N)=O)CC3)cc2NC(=O)c2cnn3cccnc23)cc1` came in with an IC50 in series [15] of 220 nM.

Take `COc1ccc(-n2nc(C3CCN(S(C)(=O)=O)CC3)cc2NC(=O)c2cnn3cccnc23)cc1`: the AUC(0-t) at 6 h in [17] came to 0.43 µM·h. Besides, the IC50 in series [15] stood at 71 nM.

As to `Cc1ccc(-n2nc(-c3ccccc3)cc2NC(=O)c2cnn3cccnc23)cc1`, in series [16], the solubility kinetic at 24 h is less than 3 µM. Inhibition in series [15] was half-maximal at 690 nM (IC50).

In the case of `CS(=O)(=O)N1CCC(c2cc(NC(=O)c3cnn4cccnc34)n(-c3ccc(C4CC4)cn3)n2)CC1`, in series [1], the AUC(0-t) at 8 h came out at 1.9 µM·h. Further, the IC50 in series [15] was 20 nM.

Regarding `COc1cc(-c2cc(NC(=O)c3cnn4cccnc34)n(-c3ccc(C)cc3)n2)ccn1`, the solubility kinetic at 24 h in [16] is less than 2 µM. In addition, the AUC(0-t) at 6 h in series [17] stood at 1.39 µM·h. The IC50 in series [15] came out at 390 nM.

On to `Cc1ccc(-n2nc(C3CCN(C)CC3)cc2NC(=O)c2cnn3cccnc23)cc1`, for which the solubility kinetic at 24 h in series [16] turned out to be 165 µM (≈ 68.6 µg/mL). The molecule further registered an IC50 in [15] of 150 nM.

On to `COc1ccc(-c2cc(NC(=O)c3cnn4cccnc34)n(-c3ccc(C)cc3)n2)cc1OC`, for which the solubility kinetic at 24 h in series [16] is less than 2 µM. Moreover, the Drug metabolism entry in series [18] was “metabolite_detected”. For the same molecule, in series [15], the half-inhibitory concentration (IC50) came to 44 nM.

Regarding `CS(=O)(=O)N1CCC(c2cc(NC(=O)c3cnn4cccnc34)n(-c3ccccc3)n2)CC1`, the IC50 in series [15] amounted to 280 nM.

Take `CC(=O)N1CCC(c2cc(NC(=O)c3cnn4cccnc34)n(-c3ccc(C)cc3)n2)CC1`: the solubility kinetic at 24 h in [16] is 163 µM (≈ 72.3 µg/mL). In [17], the exposure AUC(0-t) at 6 h is 0.71 µM·h. Further, the IC50 in [15] amounted to 180 nM.

In turn, `Cc1ccc(-n2nc(C3CCN(S(C)(=O)=O)CC3)cc2NC(=O)c2cnn3cccnc23)c(F)c1` had an AUC(0-t) at 6 h in series [17] of 11.8 µM·h. In addition, in series [15], the IC50 was 40 nM.

In series [15], `Cc1ccc(-n2nc(C3CCN(C(C)C)CC3)cc2NC(=O)c2cnn3cccnc23)nc1` gave an IC50 of 7 nM.

As for `CC(C)N1CCC(c2cc(NC(=O)c3cnn4cccnc34)n(-c3ccc(C4CC4)cc3F)n2)CC1`, the AUC(0-t) at 8 h in series [1] was 1.11 µM·h. The same molecule had an IC50 in series [15] of 13 nM.
